Assay results published in ChEMBL document CHEMBL2062397, “N-heterocyclic dicarboxylic acids: broad-spectrum inhibitors of metallo-β-lactamases with co-antibacterial effect against antibiotic-resistant bacteria” (Bioorg Med Chem Lett, 2012).
Calls of active or inactive are those of the source. No cut-off for these calls is given here.

Tests used:
[1] = Inhibition of CcrA using cezafolin as substrate up to 50 uM incubated for 30 mins prior to substrate addition
[2] = Inhibition of L1 using cezafolin as substrate up to 50 uM incubated for 30 mins prior to substrate addition
[3] = tested on: Escherichia coli BL21(DE3); experiment: Inhibition of CcrA in Escherichia coli BL21(DE3) assessed as reduction in cefazolin MIC for after 24 hrs by macrobroth dilution assay; set-up: scale not given: the % may be the effect or the level left
Outline: (§1)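 Macrobroth twofold antibiotic dilutions in Mueller–Hinton medium, tubes with or without inhibitor. Strains were E. coli BL21(DE3) carrying pMSZ02-CcrA, pET-26b-ImiS or pET26b-L1, and K. pneumoniae ATCC 700603. Incubated 37 °C for 24 h; MIC read. Duplicate.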

[4] = tested on: Escherichia coli BL21(DE3); experiment: Inhibition of Imis in Escherichia coli BL21(DE3) assessed as reduction in cefazolin MIC after 24 hrs by macrobroth dilution assay; set-up: scale not given: the % may be the effect or the level left; details: in the assay text read “imipenem” for “cefazolin”; outline: as §1
[5] = tested on: Escherichia coli BL21(DE3); experiment: Inhibition of L1 in Escherichia coli BL21(DE3) assessed as reduction in cefazolin MIC after 24 hrs by macrobroth dilution assay; outline: as §1
Klebsiella pneumoniae = experiment: Inhibition of metallo-beta-lactamase in Klebsiella pneumoniae ATCC 700603 assessed as reduction in cefazolin MIC after 24 hrs by macrobroth dilution assay; outline: as §1
Staphylococcus aureus [6] = experiment: Inhibition of metallo-beta-lactamase in methicillin-resistant Staphylococcus aureus isolate 1 assessed as reduction in cefazolin MIC after 24 hrs by macrobroth dilution assay
Outline: (§2)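 Macrobroth twofold dilution in Mueller–Hinton (MH) medium. Each tube held inhibitor stock plus antibiotic from a 1280 µg/ml stock, serially twofold diluted. Final inoculum was 5 × 10⁵ CFU/ml. MIC was read after 24 h at 37 °C, with inhibitor present or absent, in duplicate.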

Staphylococcus aureus [7] = experiment: Inhibition of metallo-beta-lactamase in methicillin-resistant Staphylococcus aureus isolate 1 assessed as reduction in vancomycin MIC after 24 hrs by macrobroth dilution assay; outline: as §2
Staphylococcus aureus [8] = experiment: Inhibition of metallo-beta-lactamase in methicillin-resistant Staphylococcus aureus isolate 2 assessed as reduction in cefazolin MIC after 24 hrs by macrobroth dilution assay; outline: as §2
Staphylococcus aureus [9] = experiment: Inhibition of metallo-beta-lactamase in methicillin-resistant Staphylococcus aureus isolate 2 assessed as reduction in vancomycin MIC after 24 hrs by macrobroth dilution assay; outline: as §2
[10] = Inhibition of ImiS using imipenem as substrate up to 50 uM incubated for 30 mins prior to substrate addition
[11] = Noncompetitive inhibition of CcrA using cezafolin as substrate incubated for 30 mins prior to substrate addition by Lineweaver-burk plot analysis
Outline: (§3)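 Purified CcrA (Bacteroides fragilis) or L1 (S. maltophilia), over-expressed. Cefazolin substrate at several concentrations, inhibitor concentration varied from 0. Enzyme and inhibitor preincubated 30 min. Run in 50 mM Tris pH 7.0 at 25 °C with UV–Vis spectrophotometric read-out. Inhibition mode from Lineweaver–Burk plots; Ki determined.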

[12] = Noncompetitive inhibition of ImiS using imipenem as substrate incubated for 30 mins prior to substrate addition by Lineweaver-burk plot analysis
[13] = Competitive inhibition of CcrA using cezafolin as substrate incubated for 30 mins prior to substrate addition by Lineweaver-burk plot analysis; outline: as §3
[14] = Competitive inhibition of L1 using cezafolin as substrate incubated for 30 mins prior to substrate addition by Lineweaver-burk plot analysis; outline: as §3
[15] = Competitive inhibition of ImiS using imipenem as substrate incubated for 30 mins prior to substrate addition by Lineweaver-burk plot analysis

Structure (SMILES) | inhibition [1] | inhibition [2] | Activity [3] | Activity [4] | Activity [5] | Activity (Klebsiella pneumoniae) | Activity (Staphylococcus aureus [6]) | Activity (Staphylococcus aureus [7]) | Activity (Staphylococcus aureus [8]) | Activity (Staphylococcus aureus [9]) | inhibition [10] | Ki [11] [nM] | Ki [12] [nM] | Ki [13] [nM] | Ki [14] [nM] | Ki [15] [nM]
Sc1nnc(-c2ccccn2)[nH]1 | inactive | inactive | inactive | inactive | inactive | inactive | inactive | inactive | inactive | inactive | inactive |  |  |  |  | 
Sc1nnc(-c2ccccn2)s1 |  | inactive | 50% | 50% | inactive | inactive | inactive | inactive | inactive | inactive |  | 5400 | 3500 |  |  | 
Sc1nnc(-c2ccncc2)[nH]1 | inactive | inactive | inactive | inactive | inactive | inactive | inactive | inactive | inactive | inactive | inactive |  |  |  |  | 
S=c1[nH]nc(-c2ccncc2)s1 |  | inactive | 50% | 50% | inactive | inactive | inactive | inactive | inactive | inactive |  | 5900 | 6800 |  |  | 
O=C(O)C1CSC(C(=O)O)N1 (configuration not stated) [TIDIACIC] |  |  | Active | Active | Active | Active | inactive | inactive | inactive | inactive |  |  |  | 640 | 1800 | 7100
O=C(O)C1COC(C(=O)O)N1 (configuration not stated) |  |  | Active | inactive | Active | Active | inactive | inactive | inactive | inactive | inactive |  |  | 1100 | 1900 | 
O=C(O)C1CCC(C(=O)O)N1 (configuration not stated) |  |  | Active | inactive | Active | Active | inactive | inactive | inactive | inactive | inactive |  |  | 730 | 690 | 
